Calls of active or inactive are those of the source. The rule behind the calls is not given here.
Experiments:
[1] = target: T1, ALK tyrosine kinase receptor (Homo sapiens, UniProt Q9UM73); assay: Inhibition of ALK tyrosine phosphorylation in human Karpas-299 cells after 2 hrs in presence of mouse plasma; type: cell-based
[2] = target: T1, ALK tyrosine kinase receptor; assay: Inhibition of human ALK cytoplasmic domain expressed in baculovirus using GST-PLCgamma as substrate preincubated for 15 mins before substrate addition measured after 1 hr by time resolved fluorescence assay
[3] = Cmax in rat at 100 mg/kg, po; type: ADME, organism-based; design: dose 100 mg/kg, route oral; conditions: in vivo
Outline: (§1)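 Rat oral dose escalation at 10, 30, 55 and 100 mg/kg. Gavage at 5 mL/kg in 40% HPβCD after an overnight fast. Serial tail-vein blood was drawn into heparinized tubes. Plasma was protein-precipitated with acetonitrile and assayed by LC-MS/MS. Cmax and AUC0–12 were derived noncompartmentally; n = 2 at 10 mg/kg.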

[4] = Cmax in rat at 30 mg/kg, po; type: ADME, organism-based; design: dose 30 mg/kg, route oral; conditions: in vivo; outline: as §1
Rattus norvegicus [5] = assay: Ratio of Cmax at 10 mg/kg, po to Cmax at 100 mg/kg, po in rat; type: ADME, organism-based; conditions: in vivo
Outline: (§2)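 Oral dose-escalation PK study in rats at 10, 30, 55 and 100 mg/kg. […] The ratio compares the 10 mg/kg value with the 100 mg/kg value.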

[6] = Cmax in rat at 55 mg/kg, po; type: ADME, organism-based; design: dose 55 mg/kg, route oral; conditions: in vivo; outline: as §1
[7] = AUC (0 to 12 hrs) in rat 100 mg/kg, po; type: ADME, organism-based; design: time < 12 hr, dose 100 mg/kg, route oral; conditions: plasma; outline: as §1
Rattus norvegicus [8] = assay: Ratio of AUC (0 to 12 h) at 10 mg/kg, po to AUC (0 to 12 h) at 100 mg/kg, po in rat; type: ADME, organism-based; conditions: in vivo; outline: as §2
[9] = Cmax in rat at 10 mg/kg, po; type: ADME, organism-based; design: dose 10 mg/kg, route oral; conditions: in vivo; outline: as §1
[10] = AUC (0 to 12 hrs) in rat 10 mg/kg, po; type: ADME, organism-based; design: time < 12 hr, dose 10 mg/kg, route oral; conditions: plasma; outline: as §1
[11] = AUC (0 to 12 hrs) in rat 55 mg/kg, po; type: ADME, organism-based; design: time < 12 hr, dose 55 mg/kg, route oral; conditions: plasma; outline: as §1
KARPAS-299 = assay: Antitumor activity against human KARPAS299 cells expressing NPM-ALK xenografted in SCID mouse assessed as tumor stasis up to 100 mg/kg, po bid for 12 days; type: functional, organism-based; design: dose 100 mg/kg
[12] = AUC (0 to 12 hrs) in rat 30 mg/kg, po; type: ADME, organism-based; design: time < 12 hr, dose 30 mg/kg, route oral; conditions: plasma; outline: as §1

T1 sequence (Q9UM73 whole entry, the tested form may be a part): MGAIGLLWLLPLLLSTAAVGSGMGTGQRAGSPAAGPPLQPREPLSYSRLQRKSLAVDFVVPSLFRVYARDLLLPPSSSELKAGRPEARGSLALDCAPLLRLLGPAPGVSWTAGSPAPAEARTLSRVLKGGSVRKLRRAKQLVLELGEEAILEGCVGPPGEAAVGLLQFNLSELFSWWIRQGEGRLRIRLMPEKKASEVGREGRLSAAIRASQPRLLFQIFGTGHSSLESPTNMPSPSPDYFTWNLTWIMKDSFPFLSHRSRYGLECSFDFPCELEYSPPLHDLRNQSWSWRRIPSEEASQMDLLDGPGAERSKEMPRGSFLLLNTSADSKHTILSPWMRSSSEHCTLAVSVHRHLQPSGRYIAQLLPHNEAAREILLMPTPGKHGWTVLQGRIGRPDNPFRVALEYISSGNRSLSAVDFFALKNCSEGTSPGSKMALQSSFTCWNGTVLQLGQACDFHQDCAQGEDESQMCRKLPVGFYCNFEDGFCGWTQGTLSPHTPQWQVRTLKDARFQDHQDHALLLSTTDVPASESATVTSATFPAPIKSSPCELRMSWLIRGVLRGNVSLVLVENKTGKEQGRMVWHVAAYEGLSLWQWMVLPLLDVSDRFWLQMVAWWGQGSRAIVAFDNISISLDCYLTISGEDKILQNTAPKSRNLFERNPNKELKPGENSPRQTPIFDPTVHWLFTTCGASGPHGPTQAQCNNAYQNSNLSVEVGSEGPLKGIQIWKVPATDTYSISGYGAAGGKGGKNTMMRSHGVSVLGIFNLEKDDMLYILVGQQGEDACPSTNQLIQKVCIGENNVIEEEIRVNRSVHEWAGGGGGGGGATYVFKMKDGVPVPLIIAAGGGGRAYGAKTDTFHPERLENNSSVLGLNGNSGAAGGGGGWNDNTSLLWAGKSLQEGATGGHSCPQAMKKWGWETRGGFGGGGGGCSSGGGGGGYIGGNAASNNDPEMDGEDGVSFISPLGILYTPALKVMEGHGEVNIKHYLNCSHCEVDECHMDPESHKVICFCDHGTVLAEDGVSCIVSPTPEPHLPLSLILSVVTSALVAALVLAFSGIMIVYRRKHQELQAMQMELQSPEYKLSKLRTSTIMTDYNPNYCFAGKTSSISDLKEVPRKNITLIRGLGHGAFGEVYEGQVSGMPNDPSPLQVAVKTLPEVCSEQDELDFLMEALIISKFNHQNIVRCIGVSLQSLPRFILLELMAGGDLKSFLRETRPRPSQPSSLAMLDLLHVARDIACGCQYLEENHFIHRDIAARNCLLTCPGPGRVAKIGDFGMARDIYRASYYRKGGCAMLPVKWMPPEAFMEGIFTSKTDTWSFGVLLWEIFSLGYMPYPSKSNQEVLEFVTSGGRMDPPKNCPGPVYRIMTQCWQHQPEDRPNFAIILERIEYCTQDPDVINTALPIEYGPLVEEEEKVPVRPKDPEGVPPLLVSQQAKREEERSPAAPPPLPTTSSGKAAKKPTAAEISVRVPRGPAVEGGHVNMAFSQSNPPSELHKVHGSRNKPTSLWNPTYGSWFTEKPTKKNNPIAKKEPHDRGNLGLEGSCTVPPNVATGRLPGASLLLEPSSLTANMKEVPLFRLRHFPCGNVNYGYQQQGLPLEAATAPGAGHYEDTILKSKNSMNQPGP

Compound	IC50 [1] [nM]	IC50 [2] [nM]	Cmax [3] [ng/mL]	Cmax [4] [ng/mL]	Ratio (Rattus norvegicus [5])	Cmax [6] [ng/mL]	AUC(0-t) at 12 h [7] [ng·h/mL]	Ratio (Rattus norvegicus [8])	Cmax [9] [ng/mL]	AUC(0-t) at 12 h [10] [ng·h/mL]	AUC(0-t) at 12 h [11] [ng·h/mL]	Activity (KARPAS-299)	AUC(0-t) at 12 h [12] [ng·h/mL]
COc1c(Nc2ncc(Cl)c(N[C@H]3[C@@H](C(N)=O)[C@@H]4C=C[C@H]3C4)n2)ccc2c1CC[C@H](N1CCOCC1)CC2	120	35											
CCN1C(=O)CCCc2c1ccc(Nc1ncc(Cl)c(N[C@H]3[C@@H](C(N)=O)[C@@H]4C=C[C@H]3C4)n1)c2OC	45		1550	1360	2	1450	14000	2	925	6020	13800	Active	11800

Reference: ChEMBL document CHEMBL2062375, “Discovery of an orally efficacious inhibitor of anaplastic lymphoma kinase” (J Med Chem, 2012)
